Activity calls are given as the source filed them. The calls are words filed in the database; no cut-off is given here. Numbered stars: 1 amine (or outer) side, 2 acyl side, 3 side chain; on linkers, the order of the positions; unused ones are H or OH. Bridge positions count the residues as written; N and C are the ends. Square brackets hold non-standard residues; d marks the D form. Peptide text beside a SMILES is read from it. * marks the point of attachment. Orn(4R-OH,5R-OH) = O=C([C@H](C[C@@H](O)[C@@H](O)N[*:3])N[*:1])[*:2]; hTyr(3S-OH,4S-OH) = N[C@H](C(=O)O)[C@H](O)[C@@H](O)c1ccc(O)cc1; Pro(3S-OH,4S-Me) = C[C@H]1CN[C@H](C(=O)O)[C@H]1O; Palmitoyl = CCCCCCCCCCCCCCCC(=O)*; Hyp = O=C(O)[C@@H]1C[C@@H](O)CN1
What was measured:
Saccharomyces cerevisiae [1] = test: Antifungal activity against Saccharomyces cerevisiae MYH 500 assessed as growth inhibition in presence of 80 mM sodium fluoride after 9 hrs; assay type: functional, organism-based
Summary of the method: (§1)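 S. cerevisiae growth in liquid medium with amphotericin B over a concentration series, plus a fixed 30 mM or 80 mM of NaF, KCl or NaCl. Cultures were shaken at 30°C for 9 h.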

Saccharomyces cerevisiae [2] = test: Antifungal activity against Saccharomyces cerevisiae MYH 500 assessed as growth inhibition in presence of 30 mM sodium fluoride after 9 hrs; assay type: functional, organism-based; summary of the method: as §1
Neurospora crassa [3] = test: Antifungal activity against Neurospora crassa FGSC 2225 assessed as growth inhibition at 300 nM after 24 hrs; assay type: functional, organism-based
Summary of the method: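 N. crassa, a filamentous fungus, was grown in liquid medium with amphotericin B for 24 h. Growth was scored visually in tubes, and the lowest concentration showing little or no visible growth was noted.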

Saccharomyces cerevisiae [4] = test: Antifungal activity against Saccharomyces cerevisiae MYH 500 assessed as growth inhibition at 300 nM after 48 hrs; assay type: functional, organism-based
Summary of the method: (§2)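 S. cerevisiae growth curves in liquid medium over 48 h. Amphotericin B was tested alone or at a fixed 10 nM or 20 nM with a range of sodium fluoride concentrations. Growth was followed as culture density.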

Saccharomyces cerevisiae [5] = test: Antifungal activity against Saccharomyces cerevisiae MYH 500 at 30 to 70 nM after 48 hrs; assay type: functional, organism-based; summary of the method: as §2
Saccharomyces cerevisiae [6] = test: Antifungal activity against Saccharomyces cerevisiae MYH 500 assessed as growth inhibition in presence of 80 mM NaCl after 9 hrs; assay type: functional, organism-based; summary of the method: as §1
Saccharomyces cerevisiae [7] = test: Potentiation of fluoride-induced antimicrobial effect against Saccharomyces cerevisiae MYH 500 assessed as increase in growth inhibition at 20 nM in presence of 30 to 100 mM sodium fluoride after 48 hrs; assay type: functional, organism-based; summary of the method: as §2
Saccharomyces cerevisiae [8] = test: Antifungal activity against Saccharomyces cerevisiae MYH 500 assessed as growth inhibition in presence of 80 mM sodium fluoride after 48 hrs relative to untreated control; assay type: functional
Neurospora crassa [9] = test: Antifungal activity against Neurospora crassa FGSC 2225 assessed as growth inhibition in presence of 10 mM sodium fluoride after 24 hrs relative to untreated control; assay type: functional
Summary of the method: (§3)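 Filamentous fungus grown in liquid medium tubes with fluoride plus a drug series. Growth was scored visually after 24 h. The endpoint was the lowest concentration tube showing little or no visible growth.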

Aspergillus nidulans [10] = test: Antifungal activity against Aspergillus nidulans ATCC 38163 assessed as growth inhibition in presence of 30 mM sodium fluoride after 24 hrs; assay type: functional, organism-based
Saccharomyces cerevisiae [11] = test: Antifungal activity against Saccharomyces cerevisiae MYH 500 assessed as growth inhibition in presence of 30 mM NaCl after 9 hrs; assay type: functional, organism-based; summary of the method: as §1
Saccharomyces cerevisiae [12] = test: Antifungal activity against Saccharomyces cerevisiae MYH 500 assessed as growth inhibition in presence of 30 mM sodium fluoride after 48 hrs relative to untreated control; assay type: functional
Aspergillus nidulans [13] = test: Antifungal activity against Aspergillus nidulans ATCC 38163 assessed as growth inhibition in presence of 10 mM sodium fluoride after 24 hrs; assay type: functional, organism-based
Saccharomyces cerevisiae [14] = test: Antifungal activity against Saccharomyces cerevisiae MYH 500 at 10 nM after 48 hrs; assay type: functional, organism-based; summary of the method: as §2
Neurospora crassa [15] = test: Antifungal activity against Neurospora crassa FGSC 2225 assessed as growth inhibition in presence of 30 mM sodium fluoride after 24 hrs relative to untreated control; assay type: functional; summary of the method: as §3
Saccharomyces cerevisiae [16] = test: Antifungal activity against Saccharomyces cerevisiae MYH 500 assessed as growth inhibition in presence of 30 mM Kcl after 9 hrs; assay type: functional, organism-based; summary of the method: as §1
Saccharomyces cerevisiae [17] = test: Antifungal activity against Saccharomyces cerevisiae MYH 500 assessed as growth inhibition in presence of 80 mM Kcl after 9 hrs; assay type: functional, organism-based; summary of the method: as §1
Saccharomyces cerevisiae [18] = test: Potentiation of fluoride-induced antimicrobial effect against Saccharomyces cerevisiae MYH 500 assessed as increase in growth inhibition at 10 nM in presence of 60 mM sodium fluoride after 48 hrs; assay type: functional, organism-based; summary of the method: as §2
Saccharomyces cerevisiae [19] = test: Potentiation of fluoride-induced antimicrobial effect against Saccharomyces cerevisiae MYH 500 assessed as increase in growth inhibition at 10 nM in presence of 30 to 100 mM sodium fluoride after 48 hrs; assay type: functional, organism-based; summary of the method: as §2
Saccharomyces cerevisiae [20] = test: Antifungal activity against Saccharomyces cerevisiae MYH 500 assessed as growth inhibition at 3 mM in presence of 30 mM sodium fluoride after 24 hrs relative to untreated control; assay type: functional, organism-based
Saccharomyces cerevisiae [21] = test: Antifungal activity against Saccharomyces cerevisiae MYH 500 assessed as growth inhibition at 3 mM after 48 hrs; assay type: functional, organism-based
Saccharomyces cerevisiae [22] = test: Antifungal activity against Saccharomyces cerevisiae MYH 500 assessed as growth inhibition at 3 mM in presence of 30 mM sodium fluoride after 48 hrs relative to untreated control; assay type: functional

## CCC(C)n1ncn(-c2ccc(N3CCN(c4ccc(OCC5COC(Cn6cncn6)(c6ccc(Cl)cc6Cl)O5)cc4)CC3)cc2)c1=O (centres undefined)
Saccharomyces cerevisiae [1]
  growth inhibition (GI): inactive
Saccharomyces cerevisiae [2]
  growth inhibition (GI): inactive

## C[C@@H]1[C@H](O)[C@@H](C)/C=C/C=C/C=C/C=C/C=C/C=C/C=C/[C@H](O[C@@H]2O[C@H](C)[C@@H](O)[C@H](N)[C@@H]2O)C[C@@H]2O[C@](O)(C[C@@H](O)C[C@@H](O)[C@H](O)CC[C@@H](O)C[C@@H](O)CC(=O)O[C@H]1C)C[C@H](O)[C@H]2C(=O)O [AMPHOTERICIN B]
Neurospora crassa [3]
  growth inhibition (GI): inactive
Saccharomyces cerevisiae [4]
  growth inhibition (GI): Active
Saccharomyces cerevisiae [5]
  Activity: inactive
Saccharomyces cerevisiae [6]
  growth inhibition (GI): Active
Saccharomyces cerevisiae [7]
  growth inhibition (GI): Active
Saccharomyces cerevisiae [8]
  fold change (FC): 30
Neurospora crassa [9]
  fold change (FC): 4
Aspergillus nidulans [10]
  growth inhibition (GI): Active
Saccharomyces cerevisiae [11]
  growth inhibition (GI): Active
Saccharomyces cerevisiae [12]
  fold change (FC): 10
Aspergillus nidulans [13]
  growth inhibition (GI): Active
Saccharomyces cerevisiae [14]
  Activity: inactive
Neurospora crassa [15]
  fold change (FC): 10
Saccharomyces cerevisiae [16]
  growth inhibition (GI): Active
Saccharomyces cerevisiae [17]
  growth inhibition (GI): Active
Saccharomyces cerevisiae [18]
  growth inhibition (GI): Active
Saccharomyces cerevisiae [19]
  growth inhibition (GI): Active

## N=C(N)NCCC[C@@H]1NC(=O)[C@H](CCCNC(=N)N)NC(=O)[C@H](CCCNC(=N)N)NC(=O)[C@H](CCCNC(=N)N)NC(=O)[C@H](CCCNC(=N)N)NC(=O)[C@H](CCCNC(=N)N)NC(=O)[C@H](CCCNC(=N)N)NC1=O [NOVEXATIN]
Saccharomyces cerevisiae [20]
  growth inhibition (GI): Active
Saccharomyces cerevisiae [21]
  growth inhibition (GI): Active
Saccharomyces cerevisiae [22]
  fold change (FC): >3

## NYSTATIN
Saccharomyces cerevisiae [1]
  growth inhibition (GI): Active
Saccharomyces cerevisiae [2]
  growth inhibition (GI): Active

## CCCCCCCCCCCCCCCC(=O)N[C@H]1C[C@@H](O)[C@@H](O)NC(=O)[C@@H]2[C@@H](O)[C@@H](C)CN2C(=O)[C@H]([C@@H](C)O)NC(=O)[C@H]([C@H](O)[C@@H](O)c2ccc(O)cc2)NC(=O)[C@@H]2C[C@@H](O)CN2C(=O)[C@H]([C@@H](C)O)NC1=O (Palmitoyl-[Orn(4R-OH,5R-OH)]T[Hyp][hTyr(3S-OH,4S-OH)]T[Pro(3S-OH,4S-Me)]; lactam 1-C)
Saccharomyces cerevisiae [2]
  growth inhibition (GI): inactive

## Cc1cccc(N(C)C(=S)Oc2ccc3ccccc3c2)c1
Saccharomyces cerevisiae [1]
  growth inhibition (GI): inactive
Saccharomyces cerevisiae [2]
  growth inhibition (GI): inactive

## CN(C/C=C/C#CC(C)(C)C)Cc1cccc2ccccc12
Saccharomyces cerevisiae [1]
  growth inhibition (GI): inactive
Saccharomyces cerevisiae [2]
  growth inhibition (GI): inactive

Reference: ChEMBL document CHEMBL2203216, “Fluoride enhances the activity of fungicides that destabilize cell membranes” (2012)
